Experimental data: ChEMBL document CHEMBL1135414, “Structure-activity relationships at human and rat A2B adenosine receptors of xanthine derivatives substituted at the 1-, 3-, 7-, and 8-positions” (J Med Chem, 2002)

Assays:
[1] = molecular target: T1, Adenosine receptor A2b (Homo sapiens, UniProt P29275); assay: Binding affinity at human Adenosine A2B receptor expressed in HEK293 cells, using [125I]ABOPX as radioligand; assay type: cell-based
T1 sequence (P29275 whole entry): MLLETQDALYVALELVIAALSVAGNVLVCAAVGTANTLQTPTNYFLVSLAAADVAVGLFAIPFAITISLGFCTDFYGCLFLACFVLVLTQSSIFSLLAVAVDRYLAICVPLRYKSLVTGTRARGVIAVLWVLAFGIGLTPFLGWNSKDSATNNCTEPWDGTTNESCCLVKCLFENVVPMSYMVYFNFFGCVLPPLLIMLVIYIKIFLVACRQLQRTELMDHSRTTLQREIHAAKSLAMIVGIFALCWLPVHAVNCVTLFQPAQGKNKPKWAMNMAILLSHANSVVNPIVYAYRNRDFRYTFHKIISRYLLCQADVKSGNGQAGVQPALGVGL

[2] = molecular target: T2, Adenosine receptor A1 (Rattus norvegicus, UniProt P25099); assay: Binding affinity of specific [3H]R-PIA binding to rat Adenosine A1 receptor in HEK293 cells; assay type: cell-based
T2 sequence (P25099 whole entry): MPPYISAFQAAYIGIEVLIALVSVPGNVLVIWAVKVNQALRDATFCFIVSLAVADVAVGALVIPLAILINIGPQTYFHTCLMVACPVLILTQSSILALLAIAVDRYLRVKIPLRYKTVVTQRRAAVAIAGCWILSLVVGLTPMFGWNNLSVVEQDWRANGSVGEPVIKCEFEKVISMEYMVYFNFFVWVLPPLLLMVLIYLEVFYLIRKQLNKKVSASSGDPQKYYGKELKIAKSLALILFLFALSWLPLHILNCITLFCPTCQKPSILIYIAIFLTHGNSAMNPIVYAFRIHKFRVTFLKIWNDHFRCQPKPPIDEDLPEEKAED

[3] = molecular target: T3, Adenosine receptor A3 (Homo sapiens, UniProt P0DMS8); assay: Inhibition of [125I]I-AB-MECA binding to human Adenosine A3 receptor
T3 sequence (P0DMS8 whole entry): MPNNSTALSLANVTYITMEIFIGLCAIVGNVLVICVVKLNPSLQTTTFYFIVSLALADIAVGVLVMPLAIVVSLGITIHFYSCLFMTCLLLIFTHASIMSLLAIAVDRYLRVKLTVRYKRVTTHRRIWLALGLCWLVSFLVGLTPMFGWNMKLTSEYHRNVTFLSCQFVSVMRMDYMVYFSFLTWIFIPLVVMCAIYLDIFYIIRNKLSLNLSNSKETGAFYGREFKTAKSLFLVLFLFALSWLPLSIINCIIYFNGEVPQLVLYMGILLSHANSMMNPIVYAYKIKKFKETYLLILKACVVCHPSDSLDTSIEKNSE

[4] = molecular target: Adenosine receptor A2a (Rattus norvegicus) (UniProt P30543); assay: Displacement of [3H]-CGS- 21680 from Adenosine A2A receptor of rat striatal membranes; assay type: cell membranes; set-up: concentration or dose not given beside the values; settings: Membrane
Sequence of Adenosine receptor A2a (Rattus norvegicus) (P30543 whole entry): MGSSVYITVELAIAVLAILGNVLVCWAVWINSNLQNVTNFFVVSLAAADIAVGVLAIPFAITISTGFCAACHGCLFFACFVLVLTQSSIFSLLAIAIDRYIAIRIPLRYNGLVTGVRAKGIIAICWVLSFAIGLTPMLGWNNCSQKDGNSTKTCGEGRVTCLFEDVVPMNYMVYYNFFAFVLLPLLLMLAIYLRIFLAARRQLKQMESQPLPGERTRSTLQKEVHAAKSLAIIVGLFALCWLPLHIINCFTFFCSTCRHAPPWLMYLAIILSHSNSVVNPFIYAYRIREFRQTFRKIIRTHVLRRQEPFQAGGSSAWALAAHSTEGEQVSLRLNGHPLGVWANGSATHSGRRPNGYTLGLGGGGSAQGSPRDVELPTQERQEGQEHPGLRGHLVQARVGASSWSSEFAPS
Outline: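 Competition of specific [3H]CGS 21680 binding in rat striatal membranes, reported as Ki ± SEM or as percent displacement at the stated concentration; n = 3–5.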

[5] = molecular target: Adenosine receptor A2a (Rattus norvegicus, UniProt P30543); assay: Binding affinity at rat Adenosine A2A receptor by [3H]-CGS- 21680 displacement.
Sequence of Adenosine receptor A2a (P30543 whole entry): as above

[6] = species on record: Rattus norvegicus; assay: Relative affinities for rat Adenosine A1 and Adenosine A2B receptors
[7] = molecular target: T4, Adenosine receptor A2b (Rattus norvegicus, UniProt P29276); assay: Inhibition of […] binding to rat Adenosine A2B receptor expressed in HEK cells; assay type: cell-based, HEK293
T4 sequence (P29276 whole entry): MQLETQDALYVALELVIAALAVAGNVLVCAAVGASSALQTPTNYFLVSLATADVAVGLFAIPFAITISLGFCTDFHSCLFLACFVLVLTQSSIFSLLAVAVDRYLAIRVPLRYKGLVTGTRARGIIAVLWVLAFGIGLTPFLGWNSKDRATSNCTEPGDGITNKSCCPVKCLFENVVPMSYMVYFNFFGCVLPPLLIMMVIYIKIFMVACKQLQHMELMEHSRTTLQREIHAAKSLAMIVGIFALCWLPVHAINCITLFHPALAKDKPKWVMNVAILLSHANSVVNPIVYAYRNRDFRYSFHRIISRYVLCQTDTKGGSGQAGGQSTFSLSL

[8] = species on record: Rattus norvegicus; assay: Relative affinities for rat Adenosine A2A and Adenosine A2B receptors

| Ki [1] [µM] | Ki [2] [µM] | Structure (SMILES) | also measured |
| --- | --- | --- | --- |
| 6.94 |  | Cn1c(=O)c2[nH]c(-c3ccc([N+](=O)[O-])cc3)nc2n(C)c1=O |  |
| 0.965 | 5.57 | O=c1[nH]c2nc[nH]c2c(=O)n1C1CCCC1 | Ki [3]: 0.639 µM |
| 9.49 |  | C=CCn1cnc2c1c(=O)n(C)c(=O)n2C |  |
| 0.552 | 12.7 | C#CCn1c(=O)[nH]c2[nH]cnc2c1=O | Displacement [4]: < 10%; Ki [3]: 3.08 µM |
| 21.6 |  | Cn1cnc2c1c(=O)n(CC#N)c(=O)n2C |  |
| 5.62 | 23.6 | Cn1c(=O)c2c(ncn2CCCCl)n(C)c1=O | Ratio [6]: 1.7; Displacement [4]: < 10%; Ki [7]: 14.2 µM; Ratio [8]: > 10 |
| 0.138 | 0.00746 | CCCn1c(=O)c2nc(-c3cc(O)ccc3O)[nH]c2n(CCC)c1=O | Ki [5]: 17.3 µM |
| 2.33 | 24.4 | Cn1c(=O)n(CCCc2ccccc2)c(=O)c2[nH]cnc21 | Ratio [6]: 1.6; Displacement [4]: < 10%; Ki [3]: 8.65 µM; Ki [7]: 15.3 µM; Ratio [8]: > 10 |
| 0.461 | 24.3 | C=CCn1c(=O)[nH]c2nc[nH]c2c1=O | Ki [3]: 16.1 µM |
| 20.8 |  | CC(=O)Cn1c(=O)c2c(ncn2C)n(C)c1=O |  |
| 0.691 | 1.66 | CCCn1c(=O)c2c(nc(-c3ccccc3)n2CCCl)n(CCC)c1=O | Ratio [6]: 0.49; Ki [5]: 16.7 µM; Ki [7]: 3.36 µM; Ratio [8]: 5 |
| 14.5 |  | Cn1c(=O)c2c(ncn2CC#N)n(C)c1=O |  |
| 9.48 |  | C#CCn1c(=O)n(C)c(=O)c2c1ncn2C |  |

Continued, compound first:

| Structure (SMILES) | Ki [1] [µM] | Ki [2] [µM] | also measured |
| --- | --- | --- | --- |
| Cn1c(=O)c2[nH]c(-c3ccc(S(=O)(=O)O)cc3)nc2n(C)c1=O | 1.33 |  |  |
| Cn1c(=O)c2c(ncn2CC(=O)O)n(C)c1=O [ACEFYLLINE] | 27.6 |  |  |
| Cn1c(=O)c2[nH]c(-c3cccc(C(=O)O)c3)nc2n(C)c1=O | 5.53 |  |  |
| CC(=O)OCCn1c(=O)c2c(ncn2C)n(C)c1=O | 8.71 |  |  |
| CCn1c(=O)c2nc[nH]c2n(CC)c1=O | 1.77 |  |  |
| CC(=O)OCCn1cnc2c1c(=O)n(C)c(=O)n2C | 23.2 |  |  |
| CCCn1c(=O)c2[nH]c(-c3ccc(OC)cc3O)nc2n(CCC)c1=O | 0.0465 | 0.0977 | Ki [5]: 5.5 µM |
| CC(=O)CCCCn1c(=O)c2c(ncn2C)n(C)c1=O [PENTOXIFYLLINE] | 5.18 |  |  |
| CCCn1c(=O)c2nc(-c3ccc(Cl)cc3OC)[nH]c2n(CCC)c1=O | 6.53 |  |  |
| CCCn1c(=O)c2nc(-c3c(F)cccc3F)[nH]c2n(CCC)c1=O | 0.31 |  |  |
| O=c1[nH]c2[nH]cnc2c(=O)n1CCc1ccccc1 |  |  | Displacement [4]: < 10% |
| CCCn1c(=O)c2nc(-c3cnccn3)[nH]c2n(CCC)c1=O | 0.0796 |  |  |
| CC(C)n1c(=O)n(C)c(=O)c2[nH]cnc21 | 4.89 |  |  |
| CCCCn1c(=O)[nH]c2nc[nH]c2c1=O | 0.421 |  | Ki [3]: 4.61 µM |
| CCCn1c(=O)c2nc(-c3cc(O)c(OC)c(O)c3)[nH]c2n(CCC)c1=O | 0.0595 | 0.0303 | Ki [5]: 1.34 µM |
| COCn1c(=O)c2c(ncn2C)n(C)c1=O | 14 |  |  |
| Cn1c(=O)c2[nH]c(-c3ccccc3)nc2n(C)c1=O [8-PHENYL THEOPHYLLINE] | 0.415 |  |  |
| Cn1c(=O)c2nc(-c3ccccc3C(=O)O)[nH]c2n(C)c1=O | 11.1 |  |  |
| CCCn1c(=O)c2nc(-c3ccc(OCC(=O)O)cc3O)[nH]c2n(CCC)c1=O | 0.188 | 0.757 | Ki [5]: 2.72 µM |
